Source: ChEMBL document CHEMBL3286267, “Discovery of MK-4409, a Novel Oxazole FAAH Inhibitor for the Treatment of Inflammatory and Neuropathic Pain” (ACS Med Chem Lett, 2014)
Active and inactive are the calls of the source. The rule behind the calls is not given here.

What was measured:
[1] = molecular target: Voltage-gated inwardly rectifying potassium channel KCNH2 (Homo sapiens, UniProt Q12809); assay: Displacement of [35S]MK-499 from human ERG
Method in brief: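 hERG K+ channel binding assay measuring displacement of the radiolabelled channel blocker [35S]MK-499. Values are averages of at least three duplicates.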

[2] = molecular target: T1, Fatty-acid amide hydrolase 1 (Rattus norvegicus, UniProt P97612); assay: Inhibition of rat FAAH lysate using AMCAA as substrate by fluorescence assay
T1 sequence (P97612 whole entry): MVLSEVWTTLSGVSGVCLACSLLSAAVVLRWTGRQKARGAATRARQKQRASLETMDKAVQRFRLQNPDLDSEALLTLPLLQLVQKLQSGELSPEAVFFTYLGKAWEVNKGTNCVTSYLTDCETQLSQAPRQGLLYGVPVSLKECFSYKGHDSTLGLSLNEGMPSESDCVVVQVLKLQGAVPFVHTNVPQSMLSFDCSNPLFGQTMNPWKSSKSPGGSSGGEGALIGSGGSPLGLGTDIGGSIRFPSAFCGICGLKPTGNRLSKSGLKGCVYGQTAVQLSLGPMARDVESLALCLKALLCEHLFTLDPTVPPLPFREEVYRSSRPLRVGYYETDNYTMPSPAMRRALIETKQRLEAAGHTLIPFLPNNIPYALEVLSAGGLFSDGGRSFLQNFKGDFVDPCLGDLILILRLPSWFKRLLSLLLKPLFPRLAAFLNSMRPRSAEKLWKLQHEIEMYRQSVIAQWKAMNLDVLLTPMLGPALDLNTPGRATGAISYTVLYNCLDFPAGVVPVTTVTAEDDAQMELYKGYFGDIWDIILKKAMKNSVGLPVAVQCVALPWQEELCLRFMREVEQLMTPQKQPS
Method in brief: (§1)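 In vitro assays, with values reported as the average of at least three duplicates.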

[3] = molecular target: T2, Fatty-acid amide hydrolase 1 (Homo sapiens, UniProt O00519); assay: Inhibition of human FAAH lysate using AMCAA as substrate by fluorescence assay; method in brief: as §1
T2 sequence (O00519 whole entry): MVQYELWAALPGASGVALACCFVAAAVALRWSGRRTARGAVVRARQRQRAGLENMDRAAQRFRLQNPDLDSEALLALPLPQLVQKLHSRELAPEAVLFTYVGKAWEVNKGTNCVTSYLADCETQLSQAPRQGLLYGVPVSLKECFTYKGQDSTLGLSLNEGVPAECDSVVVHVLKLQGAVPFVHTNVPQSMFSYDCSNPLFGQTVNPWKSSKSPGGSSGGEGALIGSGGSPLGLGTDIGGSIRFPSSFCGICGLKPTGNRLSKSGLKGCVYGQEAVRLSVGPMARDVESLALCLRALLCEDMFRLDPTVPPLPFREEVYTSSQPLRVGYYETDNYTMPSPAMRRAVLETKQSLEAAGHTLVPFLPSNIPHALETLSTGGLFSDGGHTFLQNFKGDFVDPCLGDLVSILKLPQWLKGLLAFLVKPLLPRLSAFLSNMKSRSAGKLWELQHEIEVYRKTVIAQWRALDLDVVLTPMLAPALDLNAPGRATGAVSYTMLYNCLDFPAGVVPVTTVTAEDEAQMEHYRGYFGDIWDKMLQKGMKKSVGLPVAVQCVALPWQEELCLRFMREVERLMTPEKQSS

Rattus norvegicus [4] = assay: Analgesic activity in Sprague-Dawley rat complete Freund's adjuvant-induced inflammatory pain model assessed as reversal of mechanical allodynia at 2 mg/kg/day, ip measured up to 5 days; format: functional, organism-based
Method in brief: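 Inflammatory pain induced in rats by intraplantar injection of complete Freund's adjuvant into the hind paws. Mechanical allodynia was followed under a chronic repeated-dosing paradigm across several days to check for loss of antinociception (tachyphylaxis).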

Rattus norvegicus [5] = assay: Analgesic activity in Sprague-Dawley rat complete Freund's adjuvant-induced inflammatory pain model assessed as reversal of mechanical allodynia at 10 mg/kg, po single dose measured after 1 hr; format: functional
Method in brief: (§2)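 Inflammatory pain induced in rats by intraplantar injection of complete Freund's adjuvant into the hind paw. Mechanical allodynia was assessed at 1 and 3 h after a single oral dose. For each rat, percent reversal = (postdose – predose)/(preinjury – predose), averaged over n = 6.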

Rattus norvegicus [6] = assay: Analgesic activity in Sprague-Dawley rat complete Freund's adjuvant-induced inflammatory pain model assessed as reversal of mechanical allodynia at 10 mg/kg, po single dose measured after 3 hrs; format: functional; method in brief: as §2
[7] = Inhibition of human vesicular monoamine transporter; method in brief: as §1
[8] = Plasma concentration in Sprague-Dawley rat at 30 mg/kg/day, po measured after 24 hrs on day 5; format: ADME, organism-based; parameters: route oral
Method in brief: (§3)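 Chronic paradigm in the CFA inflammatory pain model in rats (intraplantar complete Freund's adjuvant in the hind paw). Daily oral dosing continued for up to 10 days, with a pan CB agonist run for comparison. Allodynia was followed over the days. Plasma exposures were sampled at 3 and 24 h after dosing at 30 mg/kg.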

[9] = Volume of distribution at steady state in rat at 1 mg/kg, iv and 2 mg/kg, po; format: ADME, organism-based; conditions: in vivo, read-out: Vdss
Method in brief: (§4)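 Rat PK given 1 mg/kg iv in DMSO/PEG400/H2O 20/60/20 and 2 mg/kg po in either Imwitor/Tween 1/1 or PEG400/Tween80/H2O 40/10/50. Half-life, clearance, volume of distribution, dose-normalized AUC (AUCN) and oral bioavailability were derived.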

Rattus norvegicus [10] = assay: Toxicity in Harlan rat assessed as motor impairment at 3 mg/kg, po by rotarod test; format: organism-based; parameters: dose 3 mg/kg, route oral; conditions: in vivo
[11] = Plasma concentration in Sprague-Dawley rat at 30 mg/kg/day, po measured after 3 hrs on day 5; format: ADME, organism-based; parameters: route oral; method in brief: as §3
[12] = Plasma concentration in Sprague-Dawley rat at 30 mg/kg/day, po measured after 3 hrs on day 8; format: ADME, organism-based; parameters: route oral; method in brief: as §3
Rattus norvegicus [13] = assay: Analgesic activity in Sprague-Dawley rat complete Freund's adjuvant-induced inflammatory pain model assessed as reversal of mechanical allodynia at 30 mg/kg, po single dose measured after 1 hr; format: functional; method in brief: as §2
[14] = Plasma concentration in Sprague-Dawley rat at 30 mg/kg/day, po measured after 3 hrs on day 1; format: ADME, organism-based; parameters: route oral; method in brief: as §3
Rattus norvegicus [15] = assay: Analgesic activity in Sprague-Dawley rat complete Freund's adjuvant-induced inflammatory pain model assessed as reversal of mechanical allodynia at 30 mg/kg, po single dose measured after 3 hrs; format: functional; method in brief: as §2
Rattus norvegicus [16] = assay: Analgesic activity in Sprague-Dawley rat complete Freund's adjuvant-induced inflammatory pain model assessed as reversal of mechanical allodynia at 30 mg/kg/day, po measured up to 10 days; format: functional, organism-based; method in brief: as §3
[17] = Plasma concentration in Sprague-Dawley rat at 30 mg/kg/day, po measured after 24 hrs on day 8; format: ADME, organism-based; parameters: route oral; method in brief: as §3
Rattus norvegicus [18] = assay: Antiallodynic activity in Harlan rat spinal nerve ligation model of neuropathic pain assessed as reversal of allodynia at 3 mg/kg, po; format: functional
[19] = Fraction unbound in dog plasma; format: ADME, cell-free, Canis lupus familiaris
[20] = Plasma concentration in Sprague-Dawley rat at 30 mg/kg/day, po measured after 3 hrs on day 9; format: ADME, organism-based; parameters: route oral; method in brief: as §3
[21] = Fraction unbound in human plasma; format: ADME, cell-free
[22] = Fraction unbound in rhesus monkey plasma; format: ADME, cell-free, Macaca mulatta
[23] = Half life in rat at 1 mg/kg, iv and 2 mg/kg, po; format: ADME, organism-based; conditions: in vivo; method in brief: as §4
[24] = Fraction unbound in rat plasma; format: ADME, cell-free
[25] = Plasma concentration in Sprague-Dawley rat at 30 mg/kg/day, po measured after 24 hrs on day 3; format: ADME, organism-based; parameters: route oral; method in brief: as §3
[26] = Plasma concentration in Sprague-Dawley rat at 30 mg/kg/day, po measured after 3 hrs on day 2; format: ADME, organism-based; parameters: route oral; method in brief: as §3
[27] = Bioavailability in rat at 1 mg/kg, iv and 2 mg/kg, po; format: ADME, organism-based; conditions: in vivo; method in brief: as §4
[28] = Plasma concentration in Sprague-Dawley rat at 30 mg/kg/day, po measured after 3 hrs on day 10; format: ADME, organism-based; parameters: route oral; method in brief: as §3
[29] = Plasma concentration in Sprague-Dawley rat at 30 mg/kg/day, po measured after 24 hrs on day 9; format: ADME, organism-based; parameters: route oral; method in brief: as §3
[30] = Clearance in rat at 1 mg/kg, iv and 2 mg/kg, po; format: ADME, organism-based; conditions: in vivo; method in brief: as §4
[31] = Plasma concentration in Sprague-Dawley rat at 30 mg/kg/day, po measured after 3 hrs on day 3; format: ADME, organism-based; parameters: route oral; method in brief: as §3
[32] = Plasma concentration in Sprague-Dawley rat at 30 mg/kg/day, po measured after 24 hrs on day 10; format: ADME, organism-based; parameters: route oral; method in brief: as §3
Rattus norvegicus [33] = assay: Dose normalized AUC in rat at 1 mg/kg, iv and 2 mg/kg, po; format: ADME, organism-based; conditions: in vivo; method in brief: as §4
[34] = Plasma concentration in Sprague-Dawley rat at 30 mg/kg/day, po measured after 24 hrs on day 2; format: ADME, organism-based; parameters: route oral; method in brief: as §3

Sequence of Voltage-gated inwardly rectifying potassium channel KCNH2 (Q12809 whole entry): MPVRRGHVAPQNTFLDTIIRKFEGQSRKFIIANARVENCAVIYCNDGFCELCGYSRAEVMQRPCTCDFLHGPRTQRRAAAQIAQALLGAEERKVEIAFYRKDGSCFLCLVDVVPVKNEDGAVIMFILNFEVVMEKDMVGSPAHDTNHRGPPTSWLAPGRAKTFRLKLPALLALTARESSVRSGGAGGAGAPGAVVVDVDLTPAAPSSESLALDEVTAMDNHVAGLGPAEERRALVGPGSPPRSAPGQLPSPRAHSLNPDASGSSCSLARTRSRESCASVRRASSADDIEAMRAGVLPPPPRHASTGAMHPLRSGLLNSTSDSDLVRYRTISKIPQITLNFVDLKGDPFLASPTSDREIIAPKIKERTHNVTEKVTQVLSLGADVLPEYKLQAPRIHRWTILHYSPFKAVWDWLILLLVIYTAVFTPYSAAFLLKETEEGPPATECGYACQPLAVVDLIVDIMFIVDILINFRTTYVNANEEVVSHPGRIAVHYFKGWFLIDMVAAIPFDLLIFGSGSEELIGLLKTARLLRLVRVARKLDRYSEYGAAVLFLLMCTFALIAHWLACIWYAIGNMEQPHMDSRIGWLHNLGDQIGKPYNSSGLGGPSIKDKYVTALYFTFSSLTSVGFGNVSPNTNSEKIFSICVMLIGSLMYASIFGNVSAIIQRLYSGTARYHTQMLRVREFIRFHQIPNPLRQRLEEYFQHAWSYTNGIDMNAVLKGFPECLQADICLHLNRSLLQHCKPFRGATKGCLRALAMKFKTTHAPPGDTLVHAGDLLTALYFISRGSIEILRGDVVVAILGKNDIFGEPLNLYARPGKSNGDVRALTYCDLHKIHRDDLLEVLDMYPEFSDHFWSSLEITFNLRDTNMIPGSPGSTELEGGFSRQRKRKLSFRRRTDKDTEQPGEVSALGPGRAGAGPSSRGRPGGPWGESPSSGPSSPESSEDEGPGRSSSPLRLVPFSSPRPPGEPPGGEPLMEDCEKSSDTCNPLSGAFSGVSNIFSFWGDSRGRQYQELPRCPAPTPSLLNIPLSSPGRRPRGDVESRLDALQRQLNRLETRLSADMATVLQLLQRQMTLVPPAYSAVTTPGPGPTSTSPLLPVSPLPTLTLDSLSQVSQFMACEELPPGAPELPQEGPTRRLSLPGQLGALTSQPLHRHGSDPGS

Clc1ccc(Sc2c[nH]nc2-c2ccc3c(c2)OCCO3)cc1
Ki [1]: 1540 nM | IC50 [2]: 125 nM | IC50 [3]: 119 nM

Cc1c(C(=O)c2cccc3ccccc23)c2cccc3c2n1[C@H](CN1CCOCC1)CO3
Activity (Rattus norvegicus [4]): inactive

CS(=O)(=O)c1ccc(-c2nc(-c3ccccc3)oc2Sc2ccc(Cl)cc2)cc1
Ki [1]: 28500 nM | IC50 [2]: 6 nM | IC50 [3]: 13 nM

CS(=O)(=O)c1ccc(-c2nc(-c3ccc(F)cc3)oc2Sc2ccc(Cl)cn2)cc1
Activity (Rattus norvegicus [5]): 46% | Activity (Rattus norvegicus [6]): 44% | Ki [1]: 2500 nM | IC50 [2]: 21 nM | EC50 [7]: 14000 nM

CC(C)(O)c1ccc(-c2nc(-c3ccc(F)cc3)oc2Sc2ccc(Cl)cn2)cn1
concentration at 24 h [8]: 6.5 µM | Vd [9]: 6.2 L/kg | Activity (Rattus norvegicus [10]): Non-toxic | concentration at 3 h [11]: 13.2 µM | concentration at 3 h [12]: 12.2 µM | Activity (Rattus norvegicus [13]): 70% | concentration at 3 h [14]: 5.4 µM | Activity (Rattus norvegicus [15]): 71% | Activity (Rattus norvegicus [16]): Active | Activity (Rattus norvegicus [5]): 49% | concentration at 24 h [17]: 7.3 µM | inhibition in vivo at 3 mg/kg (Rattus norvegicus [18]): 50% | fraction unbound [19]: 0.012 | concentration at 3 h [20]: 13.7 µM | Activity (Rattus norvegicus [6]): 51% | Ki [1]: 1250 nM | fraction unbound [21]: 0.016 | fraction unbound [22]: 0.008 | half-life [23]: 4.3 h | IC50 [2]: 11 nM | fraction unbound [24]: 0.029 | concentration at 24 h [25]: 4.1 µM | concentration at 3 h [26]: 8 µM | bioavailability [27]: 120% | concentration at 3 h [28]: 14.2 µM | concentration at 24 h [29]: 8.3 µM | EC50 [7]: > 20000 nM | clearance [30]: 20 mL/min/kg | concentration at 3 h [31]: 11.9 µM | IC50 [3]: 11 nM | concentration at 24 h [32]: 7.9 µM | AUC/dose (Rattus norvegicus [33]): 2.2 µM·kg·h/mg | concentration at 24 h [34]: 2.1 µM
